≈ marks a conversion by molar mass, not a printed value. A value given as a limit tells only on which side of the number the result lay.

Assay [1] concerns Mycobacterium avium. The experiment in a line: In vitro cytotoxicity against Mycobacterium avium (CIP 103317) was determined. It counts as functional.
Assay [2] concerns Mycobacterium tuberculosis. Nature of the assay: In vitro minimum inhibitory concentration against Mycobacterium tuberculosis CIP 103471 was determined. It counts as functional. In outline: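 Broth microdilution in Middlebrook 7H9 with 10% ADC. DMSO stocks were filter-sterilised (0.2 μm nylon), then serially diluted 2-fold in water. Tubes were incubated at 37°C for 10-15 days alongside a drug-free control. MIC was the lowest concentration with no visible turbidity.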

The test system of assay [3] is Mycolicibacterium smegmatis. Nature of the assay: In vitro cytotoxicity against Mycobacterium smegmatis CIP (103599) was determined. The format is functional. In outline: (§1)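 Broth microdilution in Middlebrook 7H9. Stocks were made in DMSO and filter-sterilized (0.2 μm), then serially diluted 2-fold in water. Tubes were incubated at 37°C for 10-15 days, with a drug-free control tube in each experiment. MIC (μg/mL) is the lowest concentration giving no visible turbidity.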

For the next assay, the system named is Mycobacterium marinum. The experiment in a line: In vitro cytotoxicity against Mycobacterium marinum (CIP 6423) was determined. The format is functional. An outline of the steps:
as §1

Another assay concerns Mycobacterium gordonae. The experiment in a line: In vitro cytotoxicity against Mycobacterium gordonae (CIP 6427) was determined. It counts as functional. In outline: as §1
Another assay relates to Vero. Nature of the assay: Minimal toxic dose that induced a reduction of 50% of cell growth in Vero cell line […]. The format is functional, Chlorocebus sabaeus. An outline of the steps: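 VERO monolayers in Dulbecco's modified MEM with 2% fetal calf serum were seeded at 9'10⁴ cells per well in six-well plates. Compounds, dissolved in DMSO at 10 mg/mL initially, were added after 24 h. Five days later, cells were trypsinised and counted in a Neubauer chamber. MTD50 was the concentration giving 50% growth reduction versus control.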

In assay [4] the test system is Mycobacterium avium. The experiment in a line: In vitro cytotoxicity against Mycobacterium avium (CIP 103317) was determined.

As to `CN(Cc1ccc(-c2ccccc2)cc1)c1ccc(CN2CCSCC2)cc1`, the MIC against Mycobacterium avium [1] was 4 µg/mL (≈ 10.3 µM); in assay [2], 0.5 µg/mL (≈ 1.29 µM); in assay [3] it was above 16 µg/mL; with Mycobacterium marinum, 8 µg/mL (≈ 20.6 µM); in the assay on Mycobacterium gordonae, above 16 µg/mL. The molecule also yielded an MTD50 in the assay on Vero of 8 µg/mL.
With `O=C(Nc1ccc(CN2CCSCC2)cc1)c1ccc(-c2ccccc2)cc1`, the MIC (against Mycobacterium avium [1]; in assay [2]; in assay [3]; against Mycobacterium marinum; in the assay with Mycobacterium gordonae) was above 16 µg/mL throughout. This molecule gave an MTD50 in the assay on Vero of 16 µg/mL.
Take `NNC(=O)c1ccncc1` [ISONIAZID]: the MIC against Mycobacterium avium [1] is 32 µg/mL (≈ 233 µM); in assay [2], 0.25 µg/mL (≈ 1.82 µM); in assay [3] it was 64 µg/mL (≈ 467 µM); in the assay on Mycobacterium marinum it was 16 µg/mL (≈ 117 µM); with Mycobacterium gordonae it was 32 µg/mL (≈ 233 µM). Besides, the MTD50 in the assay with Vero is 32 µg/mL.
Regarding `c1ccc(-c2ccc(CNc3ccc(CN4CCSCC4)cc3)cc2)cc1`, the MIC is 0.5 µg/mL (≈ 1.33 µM) in assay [2]; above 16 µg/mL in assay [3]; 8 µg/mL (≈ 21.4 µM) in the assay with Mycobacterium marinum; 8 µg/mL (≈ 21.4 µM) against Mycobacterium gordonae; 4 µg/mL (≈ 10.7 µM) in the assay with Mycobacterium avium [4]. The MTD50 with Vero came out at 8 µg/mL.
Turning to `C[N+](C)(Cc1ccc(-c2ccccc2)cc1)c1ccc(CN2CCSCC2)cc1.[I-]`, the MIC in the assay on Mycobacterium avium [1] was 16 µg/mL; in assay [2], 8 µg/mL; in assay [3], above 16 µg/mL; against Mycobacterium marinum, 16 µg/mL; in the assay with Mycobacterium gordonae, 8 µg/mL. In the assay with Vero, this molecule came in with an MTD50 of 16 µg/mL.
Turning to `CN[C@@H]1[C@H](O[C@H]2[C@H](O[C@H]3[C@H](O)[C@@H](O)[C@H](N=C(N)N)[C@@H](O)[C@@H]3N=C(N)N)O[C@@H](C)[C@]2(O)C=O)O[C@@H](CO)[C@H](O)[C@H]1O` [STREPTOMYCIN], the MIC in the assay on Mycobacterium avium [1] was 4 µg/mL (≈ 6.88 µM); in assay [2] it was 0.5 µg/mL (≈ 0.86 µM); in assay [3] it was 8 µg/mL (≈ 13.8 µM); against Mycobacterium marinum it was 32 µg/mL (≈ 55 µM); in the assay on Mycobacterium gordonae it was 16 µg/mL (≈ 27.5 µM). In addition, the MTD50 in the assay with Vero was above 64 µg/mL.
